From ChEMBL document CHEMBL4428098, “Facile synthesis of autophagonizer and evaluation of its activity to induce autophagic cell death in apoptosis-defective cell line” (Bioorg Med Chem Lett, 2016) come the findings set out here.

Assay [1] concerns MEF. Kind of assay: Induction of autophagy in Bax/Bak double knockout MEF assessed as accumulation of acidic vacuoles at 2 to 4 uM after 15 hrs by MDC/Hoechst 33342 staining based fluorescence assay. The assay is classed as functional, cell-based. The settings on record: Mus musculus. The method, boiled down:
(§1)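 Wild-type and Bax/Bak double-knockout MEFs treated 15 h at the indicated concentrations alongside DMSO vehicle. Stained with Cyto-ID reagent (green) for autophagosomes and MDC (blue) for acidic vacuoles, then imaged.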

Assay [2] deals with MEF. Kind of assay: Induction of autophagy in wild-type MEF assessed as autophagosome formation at 2 to 4 uM after 15 hrs by Cyto-ID reagent/ Hoechst 33342 staining based fluorescence assay. The assay is classed as functional, cell-based. The settings on record: Mus musculus. An outline of the steps: as §1
For assay [3], the system named is MEF. Kind of assay: Induction of autophagy in wild-type MEF assessed as accumulation of acidic vacuoles at 2 to 4 uM after 15 hrs by MDC/Hoechst 33342 staining based fluorescence assay. The settings on record: Mus musculus. The assay is classed as functional, cell-based. An outline of the steps:
as §1

In assay [4] the test system is HeLa. In words: Induction of autophagic cell death in human HeLa cells after 24 hrs by MTT assay. The assay is classed as functional, cell-based. An outline of the steps:
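MTT viability assay in HeLa cells after 24 h treatment over a log concentration range, with DMSO vehicle control. Viable cells normalized to DMSO-treated cells as percent viability. EC50 estimated from a sigmoidal dose–response curve.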

Assay [5] relates to HeLa. In words: Induction of autophagy in human HeLa cells assessed as accumulation of acidic vacuoles at 3 and 25 uM after 24 hrs by MDC/Hoechst 33342 staining based fluorescence assay. Type of assay: functional, cell-based. An outline of the steps: (§2)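 Acidic vacuoles in HeLa cells after 24 h exposure, with DMSO vehicle control. Cells stained with MDC and imaged under the DAPI filter.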

The test system of assay [6] is MEF. In words: Induction of autophagy in Bax/Bak double knockout MEF assessed as autophagosome formation at 2 to 4 uM after 15 hrs by Cyto-ID reagent/ Hoechst 33342 staining based fluorescence assay. The assay is classed as functional, cell-based. The settings on record: Mus musculus. The method, boiled down: as §1
Assay [7] deals with MEF. In words: Induction of autophagy in wild-type MEF assessed as conversion of LC3-1 to LC3-2 at 2.5 to 5 uM after 15 hrs by Western blot analysis. As to conditions: Mus musculus. Type of assay: functional, cell-based. The method, boiled down: (§3)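 Wild-type and Bax/Bak double-knockout MEFs treated 15 h at the indicated concentrations with DMSO vehicle control. LC3-I to LC3-II conversion assessed by immunoblot.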
Background: A western blot detects proteins with antibodies after separation by electrophoresis.

Assay [8] relates to MEF. In words: Induction of autophagic cell death in Bax/Bak double knockout MEF after 15 hrs by MTT assay. The settings on record: Mus musculus. On the technique in general: Tetrazolium assays rely on reduction of a dye to a coloured formazan, in cell work by metabolically active cells.
The subject of assay [9] is MEF. In words: Induction of autophagy in Bax/Bak double knockout MEF assessed as conversion of LC3-1 to LC3-2 at 2.5 to 5 uM after 15 hrs by Western blot analysis. Type of assay: functional, cell-based. The settings on record: Mus musculus. The method, boiled down:
as §3

Assay [10] deals with HeLa. Kind of assay: Induction of autophagy in human HeLa cells assessed as acidic vacuoles at 3 to 25 uM after 24 hrs by MDC/Hoechst 33342 staining based fluorescence assay. Type of assay: functional, cell-based. The method, boiled down: as §2
Assay [11] deals with MEF. Kind of assay: Induction of autophagic cell death in wild-type MEF after 15 hrs by MTT assay. The settings on record: Mus musculus.
The subject of assay [12] is HeLa. Kind of assay: Induction of autophagy in human HeLa cells assessed as accumulation of LC3-2 at 2.5 to 5 uM after 24 hrs by Western blot analysis. The assay is classed as functional, cell-based. An outline of the steps: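 Immunoblot of HeLa lysates for LC3-I to LC3-II conversion after 24 h treatment, with DMSO vehicle control and actin probed as reference.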

For assay [13], the system named is HeLa. In words: Induction of autophagy in human HeLa cells assessed as autophagosome formation after 24 hrs by Cyto-ID reagent/ Hoechst 33342 staining based fluorescence assay. The assay is classed as functional, cell-based. An outline of the steps: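 HeLa cells treated 24 h at various doses, DMSO as vehicle control. Stained with Hoechst 33342 and green Cyto-ID reagent and imaged under DAPI and GFP filters. Plate read at 340/480 nm (Hoechst) and 480/539 nm (Cyto-ID) Ex/Em. Cyto-ID fluorescence per cell taken relative to DMSO-treated cells, and a sigmoidal dose–response curve constructed.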

For assay [14], the system named is HeLa. In words: Induction of autophagy in human HeLa cells assessed as accumulation of acidic vacuoles after 24 hrs by MDC/Hoechst 33342 staining based fluorescence assay. Type of assay: functional, cell-based. An outline of the steps:
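HeLa cells exposed 24 h over a dose range with DMSO vehicle control, then stained with MDC for acidic vacuoles. Fluorescence read at 335/512 nm (Ex/Em) and normalized to viable cell number from a parallel MTT assay. Per-cell signal expressed relative to DMSO-treated cells as fold intensity. Sigmoidal dose–response curve fitted.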

Assay [15] has as its system HeLa. In words: Induction of autophagic cell death in human HeLa cells at 8 uM after 24 hrs by MTT assay relative to control. The assay is classed as functional. The method, boiled down: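 HeLa cells exposed 24 h to compound at graded concentrations with DMSO vehicle control; viability read by MTT assay and viable cell number normalized against DMSO-treated cells to give percent viable cells.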

SMILES strings stand for the structures. Activity calls are given as the source filed them. The calls are words filed in the database; no cut-off is given here.

As to `O=C(NCCC1CCCC1)c1coc(CSc2nc3sc4c(c3c(=O)n2Cc2ccccc2)CCCC4)n1`, the outcome in the assay with MEF [1], in the assay with MEF [2], with MEF [3], with HeLa [5], with MEF [6] and in the assay with MEF [7] was inactive. In addition, the result in the assay with MEF [9] and in the assay with HeLa [10] was inactive. Also, the results for the EC50 with HeLa [4], with MEF [8] and with MEF [11] were 25 µM, 24.2 µM and 28.6 µM, respectively.

Take `O=C(NCCN1CCCC1)c1coc(CSc2nc3sc4c(c3c(=O)n2Cc2ccccc2)CCCC4)n1`: the outcome in the assay with HeLa [12], with MEF [1], with MEF [2], with MEF [3], in the assay with MEF [6] and in the assay on MEF [7] was Active. Moreover, the result in the assay on MEF [9] was Active. Further, the half-maximal effective concentration (EC50) in the assay on HeLa [4] worked out at 3.5 µM; in the assay on HeLa [13] it was 3.5 µM; in the assay on HeLa [14], 1.3 µM; with MEF [8], 2.2 µM; in the assay on MEF [11], 2.1 µM. Moreover, in the assay on HeLa [13], the Activity entry is “Dose-dependent effect”. Further, the “fold change (FC)” value with HeLa [15] was 5.

The term EC50 denotes the concentration at which the effect is half-maximal.
